This is a sample that favours compounds with a hit; in the whole collection about 4.8% have one here.
UCH37 inh: inhibitors of human UCH37 deubiquitinase, primary screen, biochemical, Ub-AMC cleavage, fluorescence; 330,000 compounds, 0.33% hits; inhibition, % (test concentration not listed); purified proteasome/UCH37;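 active means mean inhibition over replicate wells above about 20%, limit read from the data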;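 further: 0% = compound-free wells with enzyme and 100% = wells lacking proteasome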
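System: Proteasome-associated human UCH37 deubiquitinase; Input: 0.15 nM proteasome in added enzyme buffer; Also added: Ub-AMC substrate from 1 µM stock; Incubation: 30 min compound-proteasome preincubation then 25 min substrate reaction, room temperature; Detection: fluorescence, ex 355 nm, em 460 nm; Read-out: % inhibition of Ub-AMC cleavage fluorescence; Benchmarks: no-proteasome and no-compound wells.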
PAFAH1B3 FP inh: PAFAH1B3 enzyme inhibitors, primary screen, biochemical, fluorescence polarization, human. recombinant PAFAH1B3, FP-rhodamine probe. Platelet-activating factor acetylhydrolase IB subunit alpha1 (Homo sapiens), Q15102. inhibition, % at 3.39 µM. 340,000 compounds, 0.28% hits;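 active means inhibition above the screen-wide average of all tested compounds plus 3 SD, cut at about 25% in these data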;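 further: 0% = enzyme with DMSO only and 100% = wells lacking PAFAH1B3 protein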
PAFAH2 FP inh: PAFAH2 enzyme inhibitors, primary screen, biochemical, fluorescence polarization, human | Platelet-activating factor acetylhydrolase 2, cytoplasmic (Homo sapiens), Q99487 | AID 492956, 2010 | inhibition, % at 3.39 µM | recombinant PAFAH2, FP-rhodamine activity probe | 340,000 compounds, 0.99% hits;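 active means inhibition above the mean over all tested compounds plus 3 SD, cut at about 30% in these data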;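 further: inhibitors block probe labeling of enzyme so polarization drops; 0% = enzyme with DMSO and 100% = wells lacking PAFAH2 protein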
pPAFAH inh: pPAFAH enzyme inhibitors, primary screen, biochemical, fluorescence polarization, human; Platelet-activating factor acetylhydrolase (Homo sapiens), Q13093; 330,000 compounds, 1.5% hits; AID 463082, 2010; recombinant pPAFAH, FP-rhodamine probe fluorescence polarization; inhibition, % at 3.39 µM;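 active means inhibition above the mean inhibition across the screen plus 3 SD, cut at about 25% in these data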;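 further: inhibitors block binding of the rhodamine activity-based probe so polarization drops; 0% = enzyme with DMSO and 100% = wells lacking pPAFAH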
Target sequence (Q13093 whole entry, looked up): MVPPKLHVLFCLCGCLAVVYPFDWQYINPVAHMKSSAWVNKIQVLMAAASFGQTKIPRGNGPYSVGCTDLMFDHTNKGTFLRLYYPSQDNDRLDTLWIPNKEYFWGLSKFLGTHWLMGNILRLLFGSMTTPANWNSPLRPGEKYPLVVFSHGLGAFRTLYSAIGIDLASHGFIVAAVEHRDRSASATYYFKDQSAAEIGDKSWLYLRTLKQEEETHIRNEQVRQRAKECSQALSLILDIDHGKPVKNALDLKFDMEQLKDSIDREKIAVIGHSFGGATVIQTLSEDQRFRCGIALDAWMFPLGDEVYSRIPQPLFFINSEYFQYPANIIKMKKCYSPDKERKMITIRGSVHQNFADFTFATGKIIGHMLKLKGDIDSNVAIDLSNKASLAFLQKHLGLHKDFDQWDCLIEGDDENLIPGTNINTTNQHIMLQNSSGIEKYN
GRIN3A LBD mod: binders of NR3A ligand-binding domain, primary screen, biophysical, differential scanning fluorimetry, uHTS. 340,000 compounds, 2.5% hits. Glutamate receptor ionotropic, NMDA 3A (GRIN3A) ligand-binding domain. AID 1259313, 2017. NR3A LBD differential scanning fluorimetry, Tm shift; 0% = protein alone, 100% = glycine-bound protein. Tm shift relative to glycine control, % at 25 µM;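 active means melting temperature shift of at least 10% of the positive control shift, at one fixed dose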
PAFAH1B2 FP inh: PAFAH1B2 enzyme inhibitors, primary screen, biochemical, fluorescence polarization, human; Platelet-activating factor acetylhydrolase IB subunit alpha2 (Homo sapiens), P68402; AID 492953, 2010; inhibition, % at 3.39 µM; 340,000 compounds, 1.2% hits; recombinant PAFAH1B2, FP-rhodamine activity probe;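 active means inhibition above the mean of all tested compounds plus 3 SD, cut at about 24% in these data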;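 further: 0% = enzyme with DMSO and 100% = wells lacking PAFAH1B2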
Target sequence (P68402 whole entry, looked up): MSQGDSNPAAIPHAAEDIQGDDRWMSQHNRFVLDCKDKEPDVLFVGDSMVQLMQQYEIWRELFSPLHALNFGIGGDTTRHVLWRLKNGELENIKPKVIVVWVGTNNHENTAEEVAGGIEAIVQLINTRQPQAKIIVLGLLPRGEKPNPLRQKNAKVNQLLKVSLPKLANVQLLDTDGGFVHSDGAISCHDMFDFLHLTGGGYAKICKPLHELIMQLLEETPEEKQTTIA
* marks the source's active call; other numbers are inactive results; nt = no result given.

SMILES | UCH37 inh | PAFAH1B3 FP inh | PAFAH2 FP inh | pPAFAH inh | GRIN3A LBD mod | PAFAH1B2 FP inh
CCc1ccc(C(C)=NNS(=O)(=O)c2ccc(OC)cc2)s1 | 5 | nt | nt | nt | nt | nt
Nc1ccc2c(c1)N1CCN=C1S2 | -2 | 6 | -1 | -1 | 1 | -1
Cc1ccc(CN2CCN(N=Cc3cccc([N+](=O)[O-])c3)CC2)cc1 | -1 | nt | nt | nt | nt | nt
Cc1cccn2c(=O)nc(SCC(=O)c3ccc(Cl)cc3)nc12 | 6 | 4 | 7 | 8 | -1 | 11
CC(C)c1ccc(NC(=O)C(c2ccc3c(c2)OCO3)N2CCCCC2)cc1 (stereo not given) | 4 | -1 | 2 | 0 | -3 | 6
COc1ccc(C/C(N)=N/OC(=O)COc2ccccc2C)cc1 | 3 | -5 | 8 | 4 | 11* | 0
Cc1ccc2nc(C)cc(C(=O)NC3CCCCCC3)c2c1 | -8 | 1 | -6 | 1 | -2 | 3
CCCOc1ccc(-c2nn(-c3ccccc3)cc2/C=C2\SC(N)=NC2=O)cc1C | -64 | -7 | -37 | -1 | 16* | -4
Cn1nc(-c2ccccc2)cc1NC(=O)c1ccccc1 | -1 | 7 | -5 | -5 | -1 | -1
COc1ccc2nc(NC(=O)CSc3nnc4n3C(C)(C)Cc3ccccc3-4)sc2c1 | -2 | 5 | 6 | 3 | 10* | 3
COc1ccc(CN2CCN(c3ccc(F)cc3)CC2)c(OC)c1OC | -2 | -6 | 6 | -5 | -6 | 1
COc1cc(C=NNC(=O)CC2C(=O)NN=C2C)ccc1O (stereo not given) | 0 | nt | nt | nt | nt | nt
CC(=O)Nc1ccc(-c2cc(-c3ccccc3)nc(-c3ccccc3)n2)cc1 | -5 | 7 | -18 | -2 | 36* | -2
Cn1cc([N+](=O)[O-])c(C(=O)Nc2ccc(-c3nc4ccccc4[nH]3)cc2)n1 | 6 | -2 | -3 | -4 | 19* | 2
COc1cc(NC(=O)CSc2c3c(nc4ccccc24)CCC3)cc(OC)c1OC | 6 | 3 | 4 | 2 | 13* | -2
O=C(C1=C[C@H](c2ccc(C(F)(F)F)cc2)C[C@H](OCc2ccc(CO)cc2)O1)N1CCOCC1 | 2 | 13 | -6 | 2 | -1 | 3
CC(=O)NCc1ccc(C(=O)COC(=O)COc2ccccc2)s1 | 7 | 10 | 1 | 15 | 0 | -2
O=C(Nc1ccc(NC(=O)c2ccco2)nc1)c1ccco1 | 4 | 3 | 2 | 1 | -5 | 5
CCN(CC)C(=O)CSc1nc(O)cc(=O)n1-c1ccccc1OC | 1 | -5 | 0 | 25* | 0 | 4
CCOc1ccc(N(CC(=O)NN=Cc2cc(Br)c(C)o2)S(C)(=O)=O)cc1 | 1 | nt | nt | nt | nt | nt
CCCC(=O)NC(c1cccs1)c1cc(Cl)c2cccnc2c1O (stereo not given) | 6 | 10 | 4 | 33* | -5 | 4
Cc1cccnc1Nc1nc(-c2ccccn2)cs1 | 3 | 15 | 6 | 5 | -7 | 2
COc1ccccc1NCC(=O)N/N=C/c1c(O)ccc2ccccc12 | nt | 18 | 2 | 10 | 16* | 6
CC[C@]12c3[nH]c4cc(CCC(=O)N(C)C)ccc4c3CCN1C(=O)[C@@H](CC(=O)NC/C=C(\C)CCC=C(C)C)C[C@@H]2C(=O)N1CCN(C(=O)C2CC2)CC1 | 2 | 10 | -5 | 29* | 1 | 2
COC(=O)c1cccc(NC(=S)Nc2ccc(Cl)c(Cl)c2)c1 | 4 | 7 | -7 | 10 | 23* | -6
SMILES | UCH37 inh | PAFAH1B3 FP inh | PAFAH2 FP inh | pPAFAH inh | GRIN3A LBD mod | PAFAH1B2 FP inh
CCNC(=S)NN=C(C)c1ccc2c(c1)OCCO2 | 5 | nt | nt | nt | nt | nt
Brc1ccccc1C=NNc1ccccn1 | 0 | nt | nt | nt | nt | nt
O=C(N/N=C/c1cc([N+](=O)[O-])ccc1O)NC12CC3CC(CC(C3)C1)C2 | nt | 10 | 23 | 19 | 8 | 88*
CCOC(=O)c1sc2ncn(N=CN(C)C)c(=O)c2c1C | -15 | nt | nt | nt | nt | nt
CCOc1cc(C=NNC(N)=O)cc(Br)c1OCC(=O)Nc1ccccc1C | -2 | nt | nt | nt | nt | nt
COCc1ccc(C(=O)N2CCCC(N(C)CCc3ccc(OC)c(OC)c3)C2)s1 (stereo not given) | 3 | 6 | -9 | 7 | 14* | -3
Cc1ccc(S(=O)(=O)n2cc(CO)c3ccccc32)cc1 | nt | 6 | 3 | nt | 0 | 47*
O=C(NN=Cc1cccnc1)c1cc(-c2ccccc2OCc2ccccc2)n[nH]1 | 3 | nt | nt | nt | nt | nt
COc1ccc(OC)c(Nc2nc(NCc3ccco3)c3ccccc3n2)c1 | -44 | 13 | -1 | 25* | -6 | 3
Cc1cccc(-c2cc3nc4c(c(N5CCC6(CC5)OCCO6)n3n2)CCCC4)c1 | -33 | 3 | -2 | 2 | 15* | 3
CC(=O)/C=C\c1cn(-c2ncc(C(F)(F)F)cc2Cl)c2ccccc12 | 5 | -1 | 3 | 0 | 14* | 2
Cc1ccccc1-n1c(SCC(=O)Nc2c(C)cccc2C)nc(O)cc1=O | 5 | 3 | -8 | 31* | 0 | 2
Cc1c(O)ccc(C(=O)COc2ccccc2F)c1O | 3 | 2 | -3 | 4 | 35* | 0
Cc1[nH]c2ccc(C(=O)OC(C)C(=O)N(C)C3CCCCC3)cc2c1C (stereo not given) | -3 | 4 | -2 | nt | -3 | -2
CC(C)(C)NC(=O)C1CCC(CNS(=O)(=O)c2cccc3nsnc23)CC1 (stereo not given) | 4 | 8 | 1 | 4 | 10* | 3
Cc1ccccc1NC(=S)NN=Cc1ccc(O)cc1O | 1 | nt | nt | nt | nt | nt
O=C(CNC(=O)c1cccs1)NN=Cc1c[nH]c2ccccc12 | 7 | nt | nt | nt | nt | nt
Oc1cccc(/C=N/Nc2ncnc3c2ncn3Cc2ccccc2)c1 | nt | 3 | -6 | 0 | 3 | 8
COc1ccc(N2C(=O)C(CC(=O)Nc3ccc(Cl)cc3)N(NC(=O)c3cccc(F)c3)C2=S)cc1 (stereo not given) | 1 | -4 | -5 | -1 | 16* | 0
Cc1ccc(Cn2c(CCNc3nc(-c4ccc(Cl)c([N+](=O)[O-])c4)cs3)nc3cc(C(=O)NCCCO)ccc32)cc1 | 1 | 16 | 4 | 10 | 4 | 4
CC(CC(=O)N(C(C)C)C(C)C)=NNC(=O)c1ccccc1Br | -2 | nt | nt | nt | nt | nt
Cc1nc2ccccc2c(=O)n1N=C1C(=O)N(C)c2ccccc21 | 7 | nt | nt | nt | nt | nt
